SENP8 block-1: inhibitors of human SENP8 protease; purified SENP8, Z-RLRGG-aminoluciferin cleavage, luminescence; inhibition, % at 10 µM; 1.2% of 330,000 active; AID 2540; in the data active = inhibition above about 50%
UBC13 inh: human UBC13 polyubiquitination inhibition. P61088. UBC13 polyubiquitin chain formation, TR-FRET. inhibition, % at 20 µM. 0.47% of 330,000 active; in the data active = inhibition above about 45%, passing the limit was not always enough
SENP6 block: SENP6 protease inhibition; 1.8% of 330,000 active; Q9GZR1; Recombinant SENP6 catalytic domain, aminoluciferin luminescence; inhibition, % at 10 µM;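 active = inhibition above about 50% at the single tested dose, limit read from the data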;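 note: plate controls were DMSO wells with enzyme for no effect and DMSO wells lacking enzyme for full effect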
SENP8 block-2: blocks human SENP8 cleavage of Nedd8 substrate; inhibition, % at 20 µM; 0.64% of 360,000 active; Q96LD8; recombinant SENP8, Nedd8 substrate fluorescence; AID 602440; in the data active = inhibition mostly above about 40%, no sharp cut-off; inactive = mostly below about 27%
SENP7 inh: blocks the human protease SENP7. 1.5% of 330,000 active. inhibition, % at 5 µM. recombinant SENP7, Z-RLRGG-aminoluciferin luminescence, 40 min;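 active = inhibition above about 50% at the single test dose, limit read from the data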;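 note: plate controls were DMSO with enzyme for no effect and no enzyme buffer wells for full effect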
Apaf1 inhib: blocks human Apaf-1 apoptosome activity; 0.71% of 330,000 active; reconstituted apoptosome caspase-3 activity, DEVD-Rh110 fluorescence; O14727; inhibition, % at 20 µM; AID 489030; active = inhibition of at least 40% at 20 µM;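 note: plate controls were DMSO wells for no effect and DEVD-CHO caspase inhibitor wells for full effect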
Target sequence (O14727 whole entry, looked up): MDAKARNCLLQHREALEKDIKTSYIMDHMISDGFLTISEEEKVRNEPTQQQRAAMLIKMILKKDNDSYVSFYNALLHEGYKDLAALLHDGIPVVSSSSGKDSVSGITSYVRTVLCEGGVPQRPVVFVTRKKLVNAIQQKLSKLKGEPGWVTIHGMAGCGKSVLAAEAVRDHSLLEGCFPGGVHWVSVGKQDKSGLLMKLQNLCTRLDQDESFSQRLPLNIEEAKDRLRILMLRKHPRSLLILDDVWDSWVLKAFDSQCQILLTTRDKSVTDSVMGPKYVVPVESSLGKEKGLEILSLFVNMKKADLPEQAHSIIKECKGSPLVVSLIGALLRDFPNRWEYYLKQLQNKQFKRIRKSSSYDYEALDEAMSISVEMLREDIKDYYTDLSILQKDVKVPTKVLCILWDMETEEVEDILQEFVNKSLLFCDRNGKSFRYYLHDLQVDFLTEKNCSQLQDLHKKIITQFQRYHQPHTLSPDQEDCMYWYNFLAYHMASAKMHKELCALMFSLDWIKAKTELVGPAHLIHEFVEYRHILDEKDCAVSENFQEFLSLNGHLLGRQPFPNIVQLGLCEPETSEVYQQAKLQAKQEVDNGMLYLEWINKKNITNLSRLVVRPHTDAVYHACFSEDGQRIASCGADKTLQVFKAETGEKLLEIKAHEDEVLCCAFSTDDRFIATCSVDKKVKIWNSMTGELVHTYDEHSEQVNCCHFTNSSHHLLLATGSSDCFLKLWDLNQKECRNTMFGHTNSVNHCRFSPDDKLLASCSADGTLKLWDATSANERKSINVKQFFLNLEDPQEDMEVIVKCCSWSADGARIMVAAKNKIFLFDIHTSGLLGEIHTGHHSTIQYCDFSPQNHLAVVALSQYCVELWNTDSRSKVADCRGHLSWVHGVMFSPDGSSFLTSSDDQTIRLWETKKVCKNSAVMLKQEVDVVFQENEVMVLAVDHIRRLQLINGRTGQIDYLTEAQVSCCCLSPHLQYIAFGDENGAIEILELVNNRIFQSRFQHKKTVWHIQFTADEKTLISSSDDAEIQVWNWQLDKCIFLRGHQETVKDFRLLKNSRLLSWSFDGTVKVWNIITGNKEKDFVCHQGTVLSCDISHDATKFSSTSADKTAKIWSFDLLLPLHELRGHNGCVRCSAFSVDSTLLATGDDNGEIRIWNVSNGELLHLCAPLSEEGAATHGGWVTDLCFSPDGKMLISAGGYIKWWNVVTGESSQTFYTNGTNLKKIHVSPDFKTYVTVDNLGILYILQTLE
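Material: reconstituted apoptosome with Apaf-1, cytochrome c, caspase-9, procaspase-3, dATP; medium: pH 7.5 Hepes buffer with CHAPS, BSA, DTT; also added: cytochrome c and DEVD-Rh110 substrate; timing: 30 min plus 50 min, RT; signal: Rh110 fluorescence intensity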
Casp3 counter: counter-screen for UBC13 inhibitors: human caspase-3 inhibition | 4% of 1,400 active | shares compounds with UBC13 inh | inhibition, % at 20 µM | Recombinant caspase-3, Caspase-Glo 3/7 luminescence, 60 min;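 active = mean inhibition across replicates above about 26%, limit read from the data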;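 note: plate controls were DMSO with caspase-3 for no effect and DMSO wells lacking enzyme for full effect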
UBC13 conf: human UBC13 polyubiquitin inhibition, confirmed; 68% of 1,400 active; AID 488859; UBC13 polyubiquitination, TR-FRET, biochemical; inhibition, % at 10 µM; shares compounds with UBC13 inh; in the data active = inhibition above about 45%
Apaf-1 inh conf2: confirmation of Apaf-1 inhibitors. shares compounds with Apaf1 inhib. reconstituted apoptosome, caspase-3 DEVD-Rh110 fluorescence. inhibition, % at 20 µM. 25% of 1,800 active. AID 504614;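 active = mean inhibition of at least 40% at 20 µM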;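 note: plate controls were DMSO wells for no effect and DEVD-CHO caspase inhibitor control wells for full effect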
Rh110 interf inh: interferes with Rh110 fluorescence, flagging false Apaf-1 inhibitors; shares compounds with Apaf1 inhib; Rh110 fluorescence interference, quenched caspase reaction; activation (fluorescence interference), % at 20 µM; 1,800 tested, under 10 active; AID 504615;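 active = signal rise of 40% or more at 20 µM, treated as a fluorescence artifact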
Apaf1 inh interf: shows fluorescence interference in the Apaf-1 inhibitor assay format | shares compounds with Apaf1 inhib | fluorescence interference counterscreen, Apaf-1 assay format | IC50, µM | 460 tested, under 10 active; call rule not given here
The depositor's hits bear a star; i = inactive; . = no result shown. Hits are enriched below; roughly 3.1% of the tested compounds scored in any of these assays.

SMILES	SENP8 block-1	UBC13 inh	SENP6 block	SENP8 block-2	SENP7 inh	Apaf1 inhib	Casp3 counter	UBC13 conf	Apaf-1 inh conf2	Rh110 interf inh	Apaf1 inh interf
COc1ccccc1OCCNC(=O)c1cccc(S(=O)(=O)N2CCN(Cc3ccccc3)CC2)c1	13	70*	-1	2	-3	67*	-3	56*	49*	4	>100
C#CCOCCOCCOCCNc1nc(N2CCOCC2)nc(N2CCN(C(=O)CCCCCCCCCCNC(=O)[C@H]([C@@H](C)CC)n3cc(CCCCN=C(N)N)nn3)CC2)n1	1	77*	-7	0	6	60*	1	70*	29	1	.
Cc1nc(C(F)(F)F)ccc1C(=O)N1CCC1(C)C(=O)NS(=O)(=O)c1ccc(C(C)(C)C)cc1 (stereo not drawn)	.	.	.	3	.	.	.	.	.	.	.
C[C@@H]1CN([C@H](C)CO)C(=O)CCCn2nncc2CO[C@H]1CN(C)C(=O)Nc1ccc(N2CCN(C)CC2)cc1	.	.	.	20	.	.	.	.	.	.	.
CN1CCN(c2ccc(CNC(=O)C3(C)Cc4c(-c5ccc6c(c5)OCO6)ccnc4O3)cc2)CC1 (stereo not drawn)	.	.	.	-38	.	.	.	.	.	.	.
CCC(CO)NC(=O)c1cc2c(s1)CCC2 (stereo not drawn)	-10	-13	-6	18	-7	2	.	.	.	.	.
COc1cc(OC)cc(-c2sc3ccc(OC)cc3c2C#CC2(N)CCCCC2)c1	-2	84*	-3	i	-3	67*	3	77*	23	2	.
O=C(Cc1ccccc1)N/N=C/c1cc(Br)cc(Br)c1O	-4	-12	-19	-207	-1	10	.	.	.	.	.
CC(C)[C@@H](C(=O)NC1CCN(Cc2ccccc2)CC1)N1C(=O)N2CCc3c([nH]c4ccccc34)[C@@]2(C)C1=O	-1	14	-2	20	1	21	.	.	.	.	.
COc1ccc(C[C@H]2CN3C(=NC[C@H]3Cc3ccccc3)N2CCNC(=O)c2ccc(C)c(Br)c2)cc1	-16	72*	-20	22	-12	43*	-2	61*	41*	11	>100
CCCCCc1cc(=O)oc2c(C(CCN3CCCC(C)C3)c3cc(OC)c(OC)c(OC)c3)c(OC)cc(OC)c12 (stereo not drawn)	5	67*	-18	-88	-3	60*	0	40	18	7	.
COc1ccc(CNC[C@@H](CCCCN(C)Cc2ccc(OC)cc2)N2C[C@H](c3ccccc3)N(CCc3ccc(Cl)c(Cl)c3)C(=O)C2=O)cc1	-18	93*	-11	30	1	49*	-2	74*	51*	7	>100
COC(=O)c1ccccc1S(=O)(=O)N1CCC(C(=O)N2CCC2)CC1	-4	79*	2	8	5	55*	0	64*	27	-1	.
Cc1c(CCOC(=O)CC23CC4CC(CC(C4)C2)C3)sc[n+]1CC(=O)c1ccc(Br)cc1	-7	47*	8	10	-1	49*	2	69*	32	16	.
N=c1n(CC(=O)c2ccc(Br)cc2)c2ccccc2n1Cc1ccccc1	-1	57*	2	1	-11	53*	-3	61*	-34	19	.
CC(C)C(=O)N1CCCC1(C)C(=O)Nc1ccc2c(c1)OCO2 (stereo not drawn)	.	.	.	9	.	.	.	.	.	.	.

Screening results from PubChem.
